# ChEMBL document CHEMBL2429814 (J Med Chem, 2013)
# pEC50, pIC50: −log10 of the molar value.
# How the values were obtained:
# [1] = target: Metabotropic glutamate receptor 5 (Rattus norvegicus) (UniProt P31424); test: Potentiation of rat mGluR5 receptor stably expressed in HEK293 cells assessed as fold shift in glutamate concentration response curve at 10 uM relative to control; format: cell-based
# Summary of the method: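 HEK293 cells stably expressing rat mGlu5 were loaded with Fluo-4AM. Compound at 10 µM, or vehicle, was added, and a glutamate concentration-response curve followed 140 s later. The fold leftward shift of the glutamate curve was read from calcium fluorescence. Values are means of three independent experiments in triplicate.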
# [2] = target: Metabotropic glutamate receptor 5 (Rattus norvegicus) (UniProt P31424); test: Positive allosteric modulation of rat mGluR5 stably expressed in HEK293 cells assessed as increase in intracellular calcium level by Fluo-4AM dye-based fluorescence assay relative to glutamate; format: functional, cell-based
# [3] = target: T1, Metabotropic glutamate receptor 5 (Rattus norvegicus, UniProt P31424); test: Positive allosteric modulation of rat mGluR5 stably expressed in HEK293 cells assessed as increase in intracellular calcium level by Fluo-4AM dye-based fluorescence assay; format: functional, cell-based; conditions: read-out: EC50
# T1 sequence (P31424 whole entry): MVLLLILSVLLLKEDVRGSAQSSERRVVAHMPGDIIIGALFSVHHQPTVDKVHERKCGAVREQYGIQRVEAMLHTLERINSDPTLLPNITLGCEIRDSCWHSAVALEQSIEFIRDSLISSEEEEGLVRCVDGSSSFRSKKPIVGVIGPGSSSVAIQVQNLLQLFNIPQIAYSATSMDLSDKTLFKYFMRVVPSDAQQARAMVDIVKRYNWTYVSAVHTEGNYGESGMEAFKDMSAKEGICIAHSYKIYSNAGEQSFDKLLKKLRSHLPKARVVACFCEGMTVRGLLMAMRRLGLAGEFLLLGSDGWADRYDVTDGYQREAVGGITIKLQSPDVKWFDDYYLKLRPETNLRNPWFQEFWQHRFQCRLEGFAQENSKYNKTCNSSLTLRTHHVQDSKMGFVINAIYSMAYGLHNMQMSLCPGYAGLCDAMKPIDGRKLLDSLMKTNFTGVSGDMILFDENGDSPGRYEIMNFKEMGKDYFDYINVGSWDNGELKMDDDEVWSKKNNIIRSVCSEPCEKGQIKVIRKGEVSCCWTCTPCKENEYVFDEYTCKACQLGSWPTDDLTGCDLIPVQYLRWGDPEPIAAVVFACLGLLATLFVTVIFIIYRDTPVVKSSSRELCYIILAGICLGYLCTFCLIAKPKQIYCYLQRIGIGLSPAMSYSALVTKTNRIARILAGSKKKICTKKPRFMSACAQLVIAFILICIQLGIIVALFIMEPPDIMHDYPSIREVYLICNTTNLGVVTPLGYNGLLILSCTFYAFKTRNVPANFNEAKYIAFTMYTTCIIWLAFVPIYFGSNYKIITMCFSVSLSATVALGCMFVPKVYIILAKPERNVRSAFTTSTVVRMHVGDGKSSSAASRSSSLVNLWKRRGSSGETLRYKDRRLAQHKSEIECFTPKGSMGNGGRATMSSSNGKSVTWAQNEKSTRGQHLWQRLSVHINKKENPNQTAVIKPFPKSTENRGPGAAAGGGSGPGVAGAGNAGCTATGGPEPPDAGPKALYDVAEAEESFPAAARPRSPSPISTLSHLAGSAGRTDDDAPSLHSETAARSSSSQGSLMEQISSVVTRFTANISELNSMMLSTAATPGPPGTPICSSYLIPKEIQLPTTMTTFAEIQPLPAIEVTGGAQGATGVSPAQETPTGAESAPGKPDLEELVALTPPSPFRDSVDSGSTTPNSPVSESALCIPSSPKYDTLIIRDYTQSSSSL
# Summary of the method: (§1)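 HEK293 cells stably expressing rat mGlu5 (low receptor density line), 15,000 cells/well, grown overnight at 37°C/5% CO2. Loaded with Fluo-4AM for 50 min at 37°C in HBSS with 20 mM HEPES, 2.5 mM probenecid, pH 7.4. Triple add: compound, then EC20 glutamate 140 s later, then EC80 glutamate 60 s later. Calcium fluorescence read over time. Values are means of ≥3 independent experiments run in duplicate or triplicate.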
# [4] = target: T1, Metabotropic glutamate receptor 5; test: Positive allosteric modulation of rat mGluR5
# [5] = target: T1, Metabotropic glutamate receptor 5; test: Antagonist activity at rat mGluR5 stably expressed in HEK293 cells assessed as inhibition of glutamate-induced intracellular calcium level by Fluo-4AM dye-based fluorescence assay; format: functional, cell-based
# [6] = target: Metabotropic glutamate receptor 5 (Rattus norvegicus) (UniProt P31424); test: Antagonist activity at rat mGluR5 stably expressed in HEK293 cells assessed as inhibition of glutamate-induced intracellular calcium level by Fluo-4AM dye-based fluorescence assay relative to control; format: functional, cell-based; conditions: concentration not given here
# [7] = Plasma protein binding in rat; format: ADME, cell-free
# Summary of the method: (§2)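 Fraction unbound measured by equilibrium dialysis in human or rat plasma.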
# [8] = Plasma protein binding in human; format: ADME, cell-free; summary of the method: as §2
# [9] = Fraction unbound in rat plasma by equilibrium dialysis method; format: ADME, cell-free
# Summary of the method: (§3)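 Plasma protein binding measured by equilibrium dialysis in human or rat plasma; reported as percent unbound.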
# [10] = Fraction unbound in human plasma by equilibrium dialysis method; format: ADME, cell-free; summary of the method: as §3
# [11] = target: Metabotropic glutamate receptor 5 (Rattus norvegicus) (UniProt P31424); test: Positive allosteric modulation of mGluR5 in rat cortical neurons at 3 uM relative to DHPG
# [12] = target: T2, Metabotropic glutamate receptor 5 (Homo sapiens, UniProt P41594); test: Positive allosteric modulation of human mGluR5
# Target sequence in this assay (P41594 whole entry): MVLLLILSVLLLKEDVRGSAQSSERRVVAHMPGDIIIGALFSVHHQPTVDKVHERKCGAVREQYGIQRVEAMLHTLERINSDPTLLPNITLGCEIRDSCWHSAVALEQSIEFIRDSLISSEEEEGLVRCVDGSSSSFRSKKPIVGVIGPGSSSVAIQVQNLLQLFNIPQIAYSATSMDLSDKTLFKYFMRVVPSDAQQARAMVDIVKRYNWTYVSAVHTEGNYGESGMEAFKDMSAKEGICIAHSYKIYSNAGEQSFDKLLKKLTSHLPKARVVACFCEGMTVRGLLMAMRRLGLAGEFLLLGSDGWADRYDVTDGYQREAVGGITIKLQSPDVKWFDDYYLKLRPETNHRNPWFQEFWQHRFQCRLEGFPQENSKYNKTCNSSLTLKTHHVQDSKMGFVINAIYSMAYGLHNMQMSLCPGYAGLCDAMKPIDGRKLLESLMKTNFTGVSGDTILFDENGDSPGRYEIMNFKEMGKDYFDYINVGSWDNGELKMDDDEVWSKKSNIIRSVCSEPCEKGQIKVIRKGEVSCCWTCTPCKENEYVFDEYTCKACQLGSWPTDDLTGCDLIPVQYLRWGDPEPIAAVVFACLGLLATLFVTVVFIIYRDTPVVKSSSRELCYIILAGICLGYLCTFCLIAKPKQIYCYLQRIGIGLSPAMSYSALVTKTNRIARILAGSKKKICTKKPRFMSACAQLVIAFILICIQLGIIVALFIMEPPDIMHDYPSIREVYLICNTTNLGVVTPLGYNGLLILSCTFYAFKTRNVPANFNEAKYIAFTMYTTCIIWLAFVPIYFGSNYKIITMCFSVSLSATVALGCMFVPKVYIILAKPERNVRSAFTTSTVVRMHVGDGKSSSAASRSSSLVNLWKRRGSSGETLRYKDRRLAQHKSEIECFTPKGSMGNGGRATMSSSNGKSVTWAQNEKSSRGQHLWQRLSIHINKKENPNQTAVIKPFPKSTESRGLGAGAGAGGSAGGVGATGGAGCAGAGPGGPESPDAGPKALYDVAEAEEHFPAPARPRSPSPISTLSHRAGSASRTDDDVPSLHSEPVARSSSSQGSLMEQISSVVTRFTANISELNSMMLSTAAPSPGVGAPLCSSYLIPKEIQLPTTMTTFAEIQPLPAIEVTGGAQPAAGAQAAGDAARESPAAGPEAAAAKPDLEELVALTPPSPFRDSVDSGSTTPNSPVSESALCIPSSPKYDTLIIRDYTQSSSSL
# [13] = target: T1, Metabotropic glutamate receptor 5; test: Agonist activity at rat mGluR5 stably expressed in HEK293 cells assessed as increase in intracellular calcium level by Fluo-4AM dye-based fluorescence assay relative to glutamate; format: cell-based; conditions: read-out: Efficacy
# Summary of the method: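 HEK293 cells stably expressing rat mGlu5 (low receptor density), 15,000 cells/well, grown overnight, then loaded with Fluo-4AM for 50 min at 37°C in HBSS/20 mM HEPES/2.5 mM probenecid, pH 7.4. Triple-add protocol: compound, then glutamate EC20 140 s later, then EC80 60 s later. Fluorescence read over time. At least three independent runs in duplicate or triplicate; response given as % of glutamate maximum.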
# [14] = target: T1, Metabotropic glutamate receptor 5; test: Agonist activity at rat mGluR5 stably expressed in HEK293 cells assessed as increase in intracellular calcium level by Fluo-4AM dye-based fluorescence assay; format: cell-based; conditions: for pEC50: read-out: EC50; summary of the method: as §1
# [15] = target: T2, Metabotropic glutamate receptor 5; test: Positive allosteric modulation of mGluR5 (unknown origin) at 10 uM relative to glutamate
# Summary of the method: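 HEK293 cells stably expressing rat mGlu5 (low receptor expression line) were plated overnight at 37°C/5% CO2 and loaded with Fluo-4AM for 50 min at 37°C in HBSS with 20 mM HEPES and 2.5 mM probenecid, pH 7.4. PAM (10 µM) or vehicle was added, then a glutamate concentration-response curve 140 s later. Read-out was calcium fluorescence, reported as glutamate fold-shift, three independent runs in triplicate.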
# Target sequence in this assay (P41594 21-1212 limits assumed): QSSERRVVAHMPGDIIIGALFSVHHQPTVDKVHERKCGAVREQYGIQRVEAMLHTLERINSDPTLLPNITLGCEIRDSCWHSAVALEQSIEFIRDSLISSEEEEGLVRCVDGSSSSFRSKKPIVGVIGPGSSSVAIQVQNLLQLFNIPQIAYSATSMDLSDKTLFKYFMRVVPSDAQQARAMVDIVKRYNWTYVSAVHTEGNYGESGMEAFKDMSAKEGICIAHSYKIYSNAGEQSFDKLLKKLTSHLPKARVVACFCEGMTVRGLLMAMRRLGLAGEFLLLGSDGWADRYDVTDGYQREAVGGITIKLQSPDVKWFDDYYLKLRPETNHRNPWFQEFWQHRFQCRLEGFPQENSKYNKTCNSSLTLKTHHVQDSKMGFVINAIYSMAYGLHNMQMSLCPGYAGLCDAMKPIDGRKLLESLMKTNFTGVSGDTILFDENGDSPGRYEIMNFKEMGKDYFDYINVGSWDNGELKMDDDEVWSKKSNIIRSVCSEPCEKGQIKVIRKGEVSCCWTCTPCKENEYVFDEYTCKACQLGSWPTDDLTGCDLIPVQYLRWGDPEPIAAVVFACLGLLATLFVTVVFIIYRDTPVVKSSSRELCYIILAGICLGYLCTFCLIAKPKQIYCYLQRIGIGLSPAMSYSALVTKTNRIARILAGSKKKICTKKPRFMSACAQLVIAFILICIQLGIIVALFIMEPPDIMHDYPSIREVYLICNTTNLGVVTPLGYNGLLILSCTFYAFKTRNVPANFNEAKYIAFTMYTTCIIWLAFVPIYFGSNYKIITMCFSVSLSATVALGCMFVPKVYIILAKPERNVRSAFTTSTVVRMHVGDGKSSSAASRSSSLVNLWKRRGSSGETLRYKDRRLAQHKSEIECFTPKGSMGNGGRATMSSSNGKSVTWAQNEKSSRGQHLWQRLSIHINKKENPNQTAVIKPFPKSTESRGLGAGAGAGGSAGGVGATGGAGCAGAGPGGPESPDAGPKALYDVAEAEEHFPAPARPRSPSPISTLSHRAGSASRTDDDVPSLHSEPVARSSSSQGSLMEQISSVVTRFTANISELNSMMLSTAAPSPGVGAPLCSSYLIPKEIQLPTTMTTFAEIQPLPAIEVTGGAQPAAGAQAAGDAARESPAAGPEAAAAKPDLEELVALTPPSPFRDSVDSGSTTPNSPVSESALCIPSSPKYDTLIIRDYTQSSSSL
# [16] = target: Metabotropic glutamate receptor 5 (Rattus norvegicus) (UniProt P31424); test: Positive allosteric modulation of mGluR5 in rat cortical neurons at 1 uM relative to DHPG
# [17] = Agonist activity at rat mGluR5 T780A mutant stably expressed in HEK293 cells assessed as increase in intracellular calcium level at 1 to 100 uM by Fluo-4AM dye-based fluorescence assay; format: cell-based; conditions: hek293, 100 µM
# Chain of Metabotropic glutamate receptor 5 (Rattus norvegicus) (P31424 21-1203 limits assumed): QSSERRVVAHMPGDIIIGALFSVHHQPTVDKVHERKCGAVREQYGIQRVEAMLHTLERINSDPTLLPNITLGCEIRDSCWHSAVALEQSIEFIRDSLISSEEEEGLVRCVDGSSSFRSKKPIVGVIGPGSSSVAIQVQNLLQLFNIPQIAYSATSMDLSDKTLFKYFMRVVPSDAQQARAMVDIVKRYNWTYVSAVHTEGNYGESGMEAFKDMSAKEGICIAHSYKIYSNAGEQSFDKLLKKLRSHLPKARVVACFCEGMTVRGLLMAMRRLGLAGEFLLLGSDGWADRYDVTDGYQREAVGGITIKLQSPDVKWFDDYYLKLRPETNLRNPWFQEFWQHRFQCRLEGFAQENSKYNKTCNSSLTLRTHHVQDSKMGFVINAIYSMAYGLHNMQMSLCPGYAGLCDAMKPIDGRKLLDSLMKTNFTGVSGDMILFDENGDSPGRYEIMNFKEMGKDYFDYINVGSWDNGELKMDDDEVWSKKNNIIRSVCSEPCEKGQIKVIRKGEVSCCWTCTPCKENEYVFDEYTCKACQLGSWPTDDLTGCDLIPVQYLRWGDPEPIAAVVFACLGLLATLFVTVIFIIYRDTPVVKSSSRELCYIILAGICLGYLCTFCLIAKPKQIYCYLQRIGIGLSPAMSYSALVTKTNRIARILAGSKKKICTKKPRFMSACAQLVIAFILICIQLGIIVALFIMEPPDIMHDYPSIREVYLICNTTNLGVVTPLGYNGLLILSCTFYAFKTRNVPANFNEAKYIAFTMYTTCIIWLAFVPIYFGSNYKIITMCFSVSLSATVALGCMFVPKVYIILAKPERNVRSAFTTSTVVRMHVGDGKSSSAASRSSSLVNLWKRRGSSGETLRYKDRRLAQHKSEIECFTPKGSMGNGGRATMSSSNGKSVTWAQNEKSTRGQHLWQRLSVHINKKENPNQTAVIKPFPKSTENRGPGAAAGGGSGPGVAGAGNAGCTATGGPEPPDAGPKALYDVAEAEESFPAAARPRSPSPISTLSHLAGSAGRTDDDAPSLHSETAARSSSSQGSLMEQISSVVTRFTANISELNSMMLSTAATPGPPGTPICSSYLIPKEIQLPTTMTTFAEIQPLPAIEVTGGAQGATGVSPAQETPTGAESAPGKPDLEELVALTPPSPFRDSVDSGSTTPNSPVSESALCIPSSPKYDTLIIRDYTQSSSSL
SMILES,fold change (FC) [1],Efficacy [2] [%],pEC50 [3],Emax [13] [%],pEC50 [14],further results
O=C(NCC1CC1)c1ccc(C#Cc2cccc(F)c2)cn1,1.6,61.4,7.44,,,
CC(C)(O)CCNC(=O)c1ccc(C#Cc2cccc(F)c2)cn1,5.3,61.9,6.87,,,
CC(C)CNC(=O)c1ccc(C#Cc2cccc(F)c2)cn1,1.9,58.2,7.54,,,
CC1(CNC(=O)c2ccc(C#Cc3cccc(F)c3)cn2)COC1,3.3,60.4,7.97,,,
Cc1cc(C#Cc2cccc(F)c2)cnc1C(=O)N[C@H](C)C(C)(C)O,2.3,66.4,6.98,,,
O=C(N[C@H]1C[C@H](O)C1)c1ccc(C#Cc2cccc(F)c2)cn1,,,,,,pEC50 [4]: 7.77
Cc1nc(C#Cc2ccc(C(=O)N[C@H](C)C(C)(C)O)nc2)cs1,1.6,66.6,7.23,,,
CC1(NC(=O)c2ccc(C#Cc3ccccn3)cn2)COC1,,,,,,pIC50 [5]: 6.14; inhibition [6]: 16.7%
O=C(NC1CCC1)c1ccc(C#Cc2cccc(F)c2)cn1,,,,,,fraction unbound ([7]; read-out: PPB): < 0.01; fraction unbound ([8]; read-out: PPB): < 0.01; fraction unbound [9]: < 0.01; fraction unbound [10]: < 0.01; pEC50 [4]: 8.40
O=C(c1ccc(C#Cc2cccc(F)c2)nc1)N1CCC(O)CC1,,,,,,pEC50 [4]: 6.70
CC(C)(C)c1nnc2n1CC[C@H](c1nc(-c3ccc(F)cc3)no1)C2,,,,,,fold change (FC) [11]: 2.8; pEC50 [4]: 7.38; pEC50 [12]: 7.28
CC(C)[C@@H](C)NC(=O)c1ccc(C#Cc2ccccn2)cn1,1.3,58.5,7.10,,,
CC(C)(CO)NC(=O)c1ccc(C#Cc2cccc(F)c2)cn1,,60.9,8.10,9.3,6.14,
C[C@@H](NC(=O)c1cnc(C#Cc2cccc(F)c2)nc1)C(C)(C)O,4,68.7,6.91,,,
CC1(CCNC(=O)c2ccc(C#Cc3cccc(F)c3)cn2)COC1,,65.7,7.33,16.3,5.55,
C[C@@H](NC(=O)c1ccc(C#Cc2ccccn2)cn1)C(C)(C)C,,63,7.20,24.2,5.21,
C[C@@H](NC(=O)c1ccc(C#Cc2ccncc2)cn1)C(C)(C)O,,66.6,7.37,22.4,5.33,

SMILES,fold change (FC) [1],Efficacy [2] [%],pEC50 [3],Emax [13] [%],pEC50 [14],further results
C[C@@H]1CC[C@H](c2noc(-c3ccc(F)cn3)n2)CN1C(=O)c1ccccc1,,,,,,fold change (FC) [15]: 11
C[C@@H](NC(=O)c1ccc(C#Cc2cccc(F)c2)cc1)C(C)(C)O,,53.9,8.12,43.6,5.98,
Cc1nc(C#Cc2cccc(F)c2)ccc1C(=O)N[C@H](C)C(C)(C)O,,64.9,7.77,9.2,5.96,
C[C@@H](NC(=O)c1ccc(C#Cc2ccccc2F)cn1)C(C)(C)O,,60,8.10,29.6,5.94,
C[C@@H](NC(=O)c1ccc(C#Cc2ccccc2)cn1)C(C)(C)O,,60.9,8.39,43.2,6.06,
C[C@@H](NC(=O)c1ccc(C#Cc2cccc(F)c2)cn1)C(C)(C)F,,68.6,8.28,42.8,5.69,
C[C@@H](NC(=O)c1ccc(C#Cc2cccc(F)c2)nn1)C(C)(C)O,,70.2,7.66,16.5,5.67,
CC(C)NC(=O)c1ccc(C#Cc2ccncc2)cn1,,,,,,fold change (FC) [16]: 2; pEC50 [4]: 7.62; pEC50 [12]: 7.48
C[C@@H](NC(=O)c1ccc(C#Cc2cccc(F)c2)cn1)C(C)(C)O,,63.5,8.31,37.1,6.04,fraction unbound [7]: 0.028; fraction unbound [8]: 0.027; Activity [17]: Not Active; pEC50 [4]: 8.82
CC(C)(C)CNC(=O)c1ccc(C#Cc2cccc(F)c2)cn1,,63.9,7.78,9.5,5.59,
C[C@@H](NC(=O)c1nc(C#Cc2cccc(F)c2)cs1)C(C)(C)O,,62.1,7.47,26.1,5.32,
C[C@@H](NC(=O)c1ccc(C#CC2CCCC2)cn1)C(C)(C)O,,63.7,7.03,14.8,5.01,
O=C(NCC1CCC1)c1ccc(C#Cc2cccc(F)c2)cn1,,68.1,7.08,4.7,,EC50 ([14]; read-out: pEC50 (converted)): > 10000 nM
O=C1c2ccc(F)cc2CCC2CC[C@@H](c3noc(-c4ccc(F)cn4)n3)CN12 (stereo partly specified),,,,,,fold change (FC) [15]: 6
C[C@@H](NC(=O)c1ccc(C#Cc2cccc(F)c2)cn1)C(F)(F)F,1.5,52.1,7.68,,,
C[C@@H](NC(=O)c1ccc(C#Cc2ccccn2)cn1)C(C)(C)F,1.5,54.9,7.65,,,
